Calls of active or inactive are those of the source. No cut-off for these calls is given here.
What was measured:
[1] = target: T1, Ribosyldihydronicotinamide dehydrogenase [quinone] (Homo sapiens) (UniProt P16083); assay: (§1) Inhibition of human quinone reductase 2 using NMeH as substrate by MTT assay
T1 sequence (whole entry): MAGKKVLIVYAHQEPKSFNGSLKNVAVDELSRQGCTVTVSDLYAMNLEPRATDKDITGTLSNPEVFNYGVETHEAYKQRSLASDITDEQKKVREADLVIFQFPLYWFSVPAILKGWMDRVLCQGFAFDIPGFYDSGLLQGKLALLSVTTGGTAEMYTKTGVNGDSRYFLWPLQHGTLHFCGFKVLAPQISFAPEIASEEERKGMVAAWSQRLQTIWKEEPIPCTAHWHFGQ
Method in brief: (§2)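 Human QR2 (12 nM) with 25 μM NMeH and 200 μM MTT in 100 mM NaCl, 50 mM Tris pH 7.5, 0.1% Triton X-100, 23 °C; reactions started by enzyme. Formazan formation read at 612 nm; initial rates from ε 11,300 M-1cm-1. Inhibitor at varying concentrations, triplicate; IC50 from % inhibition versus zero-inhibitor control.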

[2] = target: T2, Ribosyldihydronicotinamide dehydrogenase [quinone] (Homo sapiens, UniProt P16083); assay: as §1; method in brief: as §2
T2 sequence (P16083 whole entry): T1 sequence (whole entry)

[3] = target: T1, Ribosyldihydronicotinamide dehydrogenase [quinone] (Homo sapiens); assay: Inhibition of human quinone reductase 2 using NMeH as substrate by MTT assay relative to control
HOP-62 = assay: Cytotoxicity against human HOP62 cells assessed as cell growth at 10 uM; format: cell-based; settings: hop-62, 10 µM
Method in brief: (§3)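 Cells exposed to compound at a single concentration; read-out is growth percent relative to untreated control cultures.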

HCT-116 = assay: Cytotoxicity against human HCT116 cells assessed as cell growth at 10 uM; format: cell-based; settings: hct-116, 10 µM; method in brief: as §3
SF-539 = assay: Cytotoxicity against human SF539 cells assessed as cell growth at 10 uM; format: cell-based; settings: sf-539, 10 µM; method in brief: as §3
UACC-62 = assay: Cytotoxicity against human UACC62 cells assessed as cell growth at 10 uM; format: cell-based; settings: uacc-62, 10 µM; method in brief: as §3
OVCAR-3 = assay: Cytotoxicity against human OVCAR3 cells assessed as cell growth at 10 uM; format: cell-based; settings: ovcar-3, 10 µM; method in brief: as §3
SN12C = assay: Cytotoxicity against human SN12C cells assessed as cell growth at 10 uM; format: cell-based; method in brief: as §3
DU-145 = assay: Cytotoxicity against human DU145 cells assessed as cell growth at 10 uM; format: cell-based; settings: du-145, 10 µM; method in brief: as §3
MCF7 = assay: Cytotoxicity against human MCF7 cells assessed as cell growth at 10 uM; format: cell-based; settings: mcf7, 10 µM; method in brief: as §3
[4] = target: T1, Ribosyldihydronicotinamide dehydrogenase [quinone] (Homo sapiens); assay: Ratio of IC50 for ammosamide B to compound IC50 for human quinone reductase 2 using NMeH as substrate by MTT assay

SMILES	IC50 [2]	Imax [3]	Ratio IC50 [4]	inhibition [1]	Activity (HOP-62)	Activity (HCT-116)	Activity (SF-539)	Activity (UACC-62)	Activity (OVCAR-3)	Activity (SN12C)	Activity (DU-145)	Activity (MCF7)
COC(=O)C1CC2(O)C(=O)Nc3c(Cl)cc(Cl)c(c32)N1 (centres undefined)				inactive								
CN(C)C(=O)c1cc2c3c(c(Cl)cc(Cl)c3n1)N(C)C2=O	25.2 µM	31.5%			118.26%	102.47%	101.43%	110.63%	126.09%	106.07%	127.34%	122.71%
COC(=O)c1cc(C(N)=O)nc2cc(NC(C)=O)cc(Cl)c12	9 µM	96%			103.41%	104.18%	107.48%	108.54%	120.2%	109%	124.6%	89.58%
NC(=O)c1cc(C(N)=O)c2cc(I)c(N)cc2n1	1.5 µM	64%										
CNc1c(Cl)c(N)c2c3c(cc(C(N)=O)nc13)C(=O)N2C	0.0041 µM	102%	> 10									
COC(=O)c1cc2c3c(n1)C(=O)C(=O)C(Cl)=C3N(C)C2=O					110.6%	104.56%	106.99%	96.96%	123.43%	102.66%	112.19%	94.99%
COC(=O)c1cc(C(N)=O)nc2cc(N)c(I)cc12	1.5 µM	83.9%										
COC(=O)C1CC(O)(C(=O)OC)c2c(N)c(Cl)cc(Cl)c2N1 (centres undefined)				inactive								
COC(=O)c1cc(C(N)=O)nc2cc(N(C)C)cc(Cl)c12	1.6 µM	80.5%										
CN1C(=O)c2cc(C(N)=O)nc3c(Cl)cc(Cl)c1c23	5.8 µM	46.3%			105.32%	107%	104.34%	90.84%	108.21%	101.49%	97.82%	96.11%
CN1C(=O)c2cc(C(N)=O)nc3c(N)c(Cl)c(N)c1c23 [AMMOSAMIDE B]	0.061 µM	90.3%			96.95%	101.05%	88.22%	100.09%	115.24%	98.89%	114.59%	98.04%
CN1C(=O)c2cc(C(=O)NCc3ccccc3)nc3c(Cl)cc(Cl)c1c23	7.8 µM	44.8%			113.2%	103.06%	97.49%	101.93%	103.52%	107.48%	104.81%	95.79%

Continued, in another order:

IC50 [2]	Imax [3]	Ratio IC50 [4]	SMILES	inhibition [1]	Activity (HOP-62)	Activity (HCT-116)	Activity (SF-539)	Activity (UACC-62)	Activity (OVCAR-3)	Activity (SN12C)	Activity (DU-145)	Activity (MCF7)
0.15 µM	89.7%		COC(=O)c1cc(C(N)=O)nc2cc(N)c(N)c(Cl)c12									
0.24 µM	85.7%		COC(=O)c1cc(C(=O)OC)c2c(Cl)c(N)c(N)cc2n1									
1.1 µM	75.5%		COC(=O)c1cc(C(N)=O)nc2cc(N)cc(Cl)c12		109.87%	98.84%	104.82%	102.96%	110.07%	102.63%	105.75%	97.23%
3.3 µM	87.9%		COC(=O)c1cc(C(=O)OC)c2c(Cl)cc(N)cc2n1		108.99%	108.2%	117.31%	101.7%	106.32%	102.78%	108.11%	105.75%
> 100 µM			COC(=O)c1cc(C(=O)OC)c2c(Cl)cc(NC(C)=O)cc2n1		112.21%	103.44%	109.23%	112.51%	124.69%	109.64%	112.18%	100.11%
5.6 µM	91.1%		COC(=O)c1cc(C(=O)OC)c2c(Cl)cc(N)c(Cl)c2n1		104.53%	100.36%	99.06%	97.93%	109.55%	99.49%	108.85%	100.27%
4 µM	92.2%		COC(=O)c1cc(C(=O)OC)c2c(Cl)cc(N(C)C)cc2n1		114.23%	104.18%	100.61%	109.82%	115.27%	113.39%	138.91%	78.61%
22.1 µM	36.6%		COC(=O)c1cc(C(=O)OC)c2c(N)c(Cl)cc(Cl)c2n1									
